Source: PubChem BioAssay
CHRM5 agonist – CHRM5 agonism in calcium assay; P08912; CHO-K1 hM5 cells, Fluo-8 calcium fluorescence; 0% DMSO wells, 100% maximal acetylcholine response; activation, % at 3 µM; hit rate 0.19% among 360,000; AID 624037;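 active = activation above the run's mean over test compounds plus 3 SD, cut at about 23% in these data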;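 note: signal is peak over basal fluorescence ratio across the kinetic read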
M4 antag – CHRM4 antagonism in calcium assay; hit rate 0.73% among 360,000; P08173; inhibition, % at 3 µM; CHO-hM4 cells, ACh EC80, Fluo-8 calcium fluorescence;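 active = inhibition above its plate's cutoff, the mean inhibition of sample wells plus 3 SD, cut at about 27% in these data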;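 note: 0% = acetylcholine EC80 with DMSO and 100% = DMSO without agonist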
Target sequence (P08173 whole entry, looked up): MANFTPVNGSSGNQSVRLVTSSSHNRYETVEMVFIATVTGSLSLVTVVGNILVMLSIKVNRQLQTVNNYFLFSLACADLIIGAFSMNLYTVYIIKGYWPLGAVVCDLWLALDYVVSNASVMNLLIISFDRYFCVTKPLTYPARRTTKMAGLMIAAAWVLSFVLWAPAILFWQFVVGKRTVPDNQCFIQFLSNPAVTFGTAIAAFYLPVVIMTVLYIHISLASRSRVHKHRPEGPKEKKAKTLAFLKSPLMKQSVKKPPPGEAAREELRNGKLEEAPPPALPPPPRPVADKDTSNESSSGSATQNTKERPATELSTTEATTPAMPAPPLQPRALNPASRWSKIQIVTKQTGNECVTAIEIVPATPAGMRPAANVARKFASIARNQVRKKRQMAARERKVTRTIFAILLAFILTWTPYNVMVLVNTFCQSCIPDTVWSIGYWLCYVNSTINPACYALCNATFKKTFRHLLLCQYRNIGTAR
M4 PAM – positive allosteric modulators of human muscarinic M4 receptor; AID 624126; CHO-K1 hM4/Gqi5, Fluo-8 calcium fluorescence, ACh EC20; 0% = ACh EC20, 100% = maximal ACh; hit rate 0.4% among 360,000; activation, % at 3 µM; P08173;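 active = activation above its plate's cutoff, the mean activation of sample wells plus 3 SD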
CHRM5 PAM – CHRM5 positive allosteric modulation; CHO-K1 hM5, Fluo-8 calcium, ACh EC20 PAM; 0% = ACh EC20, 100% = ACh EC100; activation, % at 3 µM; hit rate 0.3% among 360,000; P08912;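 active = activation above the run cutoff, the mean activation of all test compounds plus 3 SD, cut at about 18% in these data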
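System – CHO-K1 hM5 cells · Compound – 3 µM, single dose · Incubation – compound preincubation 140 s before EC20 acetylcholine addition · Technique – Fluo-8 calcium fluorescence · Measure – Max/basal fluorescence ratio as % of EC20–EC100 ACh window · Benchmarks – low control EC20 acetylcholine (0%), high control EC100 acetylcholine (100%) · Replication – singlicate, one well per test compound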
CHRM5 antagonist – antagonists of human muscarinic M5 receptor (CHRM5); P08912; CHO-hM5 cells, Fluo-8 calcium fluorescence, ACh EC80; inhibition, % at 3 µM; hit rate 0.59% among 360,000;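 active = inhibition above a per-plate cutoff, the mean of that plate's test compounds plus 3 SD, cut at about 27% in these data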;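 note: 0% = acetylcholine EC80 with DMSO and 100% = DMSO without agonist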
CHRM4 agonist – agonists of human muscarinic M4 receptor (CHRM4); activation, % at 3 µM; AID 624127; hit rate 0.14% among 360,000; CHO-K1 hM4/Gqi5, Fluo-8 calcium fluorescence; vehicle 0%, full acetylcholine response 100%; P08173;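 active = activation above the run mean over all test wells plus 3 SD, cut at about 32% in these data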;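 note: peak over basal fluorescence ratio per well then scaled between controls; 0% = DMSO wells and 100% = acetylcholine at EC100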
Starred values were filed as active, the others as inactive. Only some compounds are listed: those with a hit (about 1.8% of all), similar ones and a draw of the others.

Results for COc1ccc(-n2nnc3c(=O)n(CC(=O)N4CCCc5ccccc54)cnc32)cc1 ?
CHRM5 agonist: 0.0; M4 antag: 1.1; M4 PAM: -1.7; CHRM5 PAM: -2.8; CHRM5 antagonist: 2.2; CHRM4 agonist: 0.1

What do the screens show for `Cc1cccc(C)c1NC(=O)CN(C)C(=O)[C@H](C)NC(=O)c1ccco1`?
CHRM5 agonist: -0.1; M4 antag: -8.2; M4 PAM: 24.1*; CHRM5 PAM: -3.1; CHRM5 antagonist: 7.6; CHRM4 agonist: 0.8

What do the screens show for `Cc1cc(NC(=O)Nc2cccc(Cl)c2)n(-c2ccccn2)n1`?
CHRM5 agonist: 1.5; M4 antag: 1.2; M4 PAM: -14.3; CHRM5 PAM: -12.6; CHRM5 antagonist: 6.6; CHRM4 agonist: 21.5

What do the screens show for `Cn1c(N=Nc2ccc(N3CCOCC3)cc2)[n+](C)c2ccccc21`?
CHRM5 agonist: 2.6; M4 antag: 2.1; M4 PAM: 3.1; CHRM5 PAM: 1.8; CHRM5 antagonist: -0.9; CHRM4 agonist: -0.5

How did Cc1ccc(C(=O)N/C(=C/c2cccnc2)C(=O)N2CCCCCC2)cc1 do in these assays?
CHRM5 agonist: -1.6; M4 antag: 4.3; M4 PAM: 0.7; CHRM5 PAM: -8.0; CHRM5 antagonist: 1.4; CHRM4 agonist: 0.7

How did CC(OC(=O)Cn1[nH]c(=O)c2ccccc2c1=O)C(=O)Nc1ccc(F)cc1Cl (stereo unspecified) do in these assays?
CHRM5 agonist: -0.3; M4 antag: -14.7; M4 PAM: 8.8; CHRM5 PAM: -2.3; CHRM5 antagonist: -1.2; CHRM4 agonist: 0.6

How did CCn1c(C)cc(/C=C2\NC(=O)N(Cc3ccc(Cl)cc3)C2=O)c1C do in these assays?
CHRM5 agonist: 5.4; M4 antag: 30.6*; M4 PAM: 8.6; CHRM5 PAM: 0.4; CHRM5 antagonist: -5.4; CHRM4 agonist: 1.7

How did CC(C)N(C(=O)[C@H]1CC(CC(=O)NCCc2ccccn2)C(=O)N2CCc3c([nH]c4ccccc34)[C@]12C)C(C)C (stereo partly specified) do in these assays?
CHRM5 agonist: -0.8; M4 antag: -4.9; M4 PAM: 2.1; CHRM5 PAM: 3.7; CHRM5 antagonist: 1.6; CHRM4 agonist: 0.3

What do the screens show for `COc1ccc(CCNc2ncnc3sc(C)cc23)cc1OC`?
CHRM5 agonist: 2.5; M4 antag: 26.9*; M4 PAM: -11.4; CHRM5 PAM: -28.0; CHRM5 antagonist: 37.1*; CHRM4 agonist: 20.7

How did COc1ccc(CCC(=O)Nc2c(-c3ccc(N(C)C)cc3)[nH][nH]c2=O)cc1 do in these assays?
CHRM5 agonist: 1.3; M4 antag: 3.9; M4 PAM: 3.9; CHRM5 PAM: -9.0; CHRM5 antagonist: 8.5; CHRM4 agonist: 0.0

How did O=C1C(c2c(O)[nH]c3ccccc23)=Nc2ccccc21 do in these assays?
CHRM5 agonist: 0.7; M4 antag: -12.6; M4 PAM: -0.5; CHRM5 PAM: -0.3; CHRM5 antagonist: -3.1; CHRM4 agonist: 2.7

How did Cc1ccc(-c2nnc(N3CCOCC3)c3ccccc23)cc1S(N)(=O)=O do in these assays?
CHRM5 agonist: 4.9; M4 antag: -7.9; M4 PAM: 0.8; CHRM5 PAM: 18.6*; CHRM5 antagonist: -4.5; CHRM4 agonist: -0.1

What do the screens show for `COc1ccc(/C=C2\SC(N)=NC2=O)cc1`?
CHRM5 agonist: 3.6; M4 antag: 1.1; M4 PAM: -6.1; CHRM5 PAM: -3.8; CHRM5 antagonist: 2.2; CHRM4 agonist: 0.4

What do the screens show for `Cc1ccccc1CNS(=O)(=O)c1c(C)[nH]c(C)c1C(=O)N1CCCCC1`?
CHRM5 agonist: -0.3; M4 antag: -15.6; M4 PAM: 2.7; CHRM5 PAM: 0.2; CHRM5 antagonist: -4.7; CHRM4 agonist: 1.3

Results for Cc1cc(/C=N/n2cnnc2)c(C)n1-c1ccc(OCc2ccc(Cl)cc2)cc1 ?
CHRM5 agonist: -4.6; M4 antag: 30.2*; M4 PAM: -11.9; CHRM5 PAM: -14.8; CHRM5 antagonist: 24.6; CHRM4 agonist: 5.1

What do the screens show for `Cc1cc(C)c2c(=O)n(CC(=O)Nc3ccc(Br)c(C)c3)sc2n1`?
CHRM5 agonist: 0.8; M4 antag: 6.5; M4 PAM: 4.0; CHRM5 PAM: 2.4; CHRM5 antagonist: 6.2; CHRM4 agonist: 2.0

Results for COc1ccc(C(C#N)=Cc2ccc(N(C)CCC#N)cc2)cc1 ?
CHRM5 agonist: 2.9; M4 antag: 11.4; M4 PAM: -7.4; CHRM5 PAM: -15.8; CHRM5 antagonist: 27.8*; CHRM4 agonist: 5.2

What do the screens show for `CC1Cc2ccccc2N1S(=O)(=O)c1cccc(C(=O)NCc2ccco2)c1` (stereo unspecified)?
CHRM5 agonist: -7.5; M4 antag: -7.1; M4 PAM: -0.2; CHRM5 PAM: -6.9; CHRM5 antagonist: 21.1; CHRM4 agonist: 2.8

How did CC1CC2(CCCCC2)N2C(=O)C(=O)c3cccc1c32 (stereo unspecified) do in these assays?
CHRM5 agonist: 62.7*; M4 antag: 6.2; M4 PAM: 8.4; CHRM5 PAM: -10.9; CHRM5 antagonist: -5.5; CHRM4 agonist: -2.6

How did CC1(C(=O)N/N=C/c2ccccc2)CC1(Cl)Cl (stereo unspecified) do in these assays?
CHRM5 agonist: -0.6; M4 antag: -10.3; M4 PAM: -5.1; CHRM5 PAM: -0.7; CHRM5 antagonist: -7.0; CHRM4 agonist: -1.0

Results for O=C(Nc1ccccc1N1CCOCC1)c1ccccc1NS(=O)(=O)c1ccc(F)c(F)c1 ?
CHRM5 agonist: 13.9; M4 antag: 0.8; M4 PAM: -2.9; CHRM5 PAM: 35.5*; CHRM5 antagonist: 23.2; CHRM4 agonist: 12.6

What do the screens show for `CC(=O)Nc1c(NC(C)C)c2ccccc2oc1=O`?
CHRM5 agonist: -1.5; M4 antag: -2.3; M4 PAM: 9.4; CHRM5 PAM: 21.8*; CHRM5 antagonist: -1.6; CHRM4 agonist: 0.4

How did CC(C)[N+](C)(C)CC(O)CN(c1ccccc1)c1ccccc1 (stereo unspecified) do in these assays?
CHRM5 agonist: -17.4; M4 antag: 17.3; M4 PAM: -21.8; CHRM5 PAM: -34.6; CHRM5 antagonist: 27.4*; CHRM4 agonist: 0.0

How did O=S(=O)(/C(=C\c1ccc(C(F)(F)F)cc1)c1nc2ccccc2[nH]1)c1ccccc1 do in these assays?
CHRM5 agonist: 4.7; M4 antag: 44.1*; M4 PAM: -6.8; CHRM5 PAM: 8.0; CHRM5 antagonist: 13.2; CHRM4 agonist: 2.6

How did CC(Oc1ccc2c3c(c(=O)oc2c1)CCC3)C(=O)NCc1cccnc1 (stereo unspecified) do in these assays?
CHRM5 agonist: -3.6; M4 antag: 15.8; M4 PAM: 18.8*; CHRM5 PAM: -3.8; CHRM5 antagonist: 14.6; CHRM4 agonist: 2.1
